Data as given in PubChem BioAssay.
Inconclusive results are not listed.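 The calls were made as follows, unless noted: active = viability at or below 27.92% in each of two runs, the all-compound median minus 4 SD; inconclusive = no clear call, values can overlap the other calls; inactive = the rest.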

What was measured:
[1] = S. cerevisiae growth inhibition in permissive medium (OD615), pilot counter-assay for S. cerevisiae lifespan shortening project, permissive growth control (AID 705;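 active = growth inhibition above 25% in both replicates, a cutoff set 3 SD above the mean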); conditions: OD615, 24 h, at 10 µM, stronger effect = higher value
Procedure, shortened: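 assay system = Saccharomyces cerevisiae strain carrying genetically modified DeaD replicative-lifespan system | technique = absorbance (optical density) at 615 nm | buffer or medium = permissive raffinose/galactose medium | timing = cells pre-grown 4 h, then 24 h compound exposure, 30 °C humidified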

[2] = S. cerevisiae growth inhibition in restrictive medium, OD615, pilot screen, restrictive growth control, yeast lifespan reduction project (AID 706;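 active = growth inhibition above a set limit, 3 SD over mean compound inhibition, in both replicates, cut at about 43% in these data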;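 also: modified DeaD lifespan yeast strain shifted to restrictive glucose medium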); conditions: OD615, 48 h, at 10 µM, stronger effect = higher value
Procedure, shortened: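 System: modified S. cerevisiae. Buffer or medium: CSMM-D glucose medium. Incubation: 4 h pre-growth plus 48 h compound exposure, 30 °C. Detection: absorbance (optical density) measured at 615 nm.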

[3] = doxorubicin toxicity protection in MRP-1 cells – H69AR cells, CellTiter-Glo, duplicate, MRP-1 activator project, pilot screen (AID 807;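 active = viability increase at or above a cutoff of the median across tested compounds plus 3 SD, cut at about 8.5% in these data, passing the limit was not always enough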;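 also: compound pretreatment 18-22 h then 72 h combined with doxorubicin; 0% = doxorubicin alone and 100% = vehicle without doxorubicin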); conditions: H69AR viability with doxorubicin, CellTiter-Glo luminescence; at 10 µM; stronger effect = higher value
[4] = viability of HCT116 without oncogenic beta-catenin – human colon tumor cells, pilot screen (AID 823;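 active = cell viability at or below a set limit in both duplicate runs, the limit being the all-compound median minus 4 SD, cut at about 23% in these data, passing the limit was not always enough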;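 also: 0% = wells killed by 20 µM Hyamine and 100% = untreated DMSO cell wells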); conditions: HCT116 beta-catenin knockout viability, CellTiter-Glo, 60 h; at 10 µM; stronger effect = lower value
[5] = viability of PTEN-null HCT116 cells – cell-based, HCT116 clonal line, CellTiter-Glo, pilot screen (AID 824); conditions: HCT116 PTEN-deleted viability, 60 h, at 10 µM, stronger effect = lower value;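 also: 0% = 20 µM Hyamine control and 100% = vehicle cell control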
[6] = RAM pathway blockade in budding yeast – dse1pr::URA3 reporter, 5-FOA selection, pilot screen (AID 869;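 active = inhibition over a set limit, the all-compound mean plus 3 SD, in both replicate runs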;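 also: 0% = DMSO wells with no growth and 100% = 10 µM 1-NA-PP1 with full growth; RAM network block rescues cells from 5-FOA so hits raise OD615 growth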); conditions: S. cerevisiae dse1pr::URA3 5-FOA growth, OD615, 2 d; at 10 µM; stronger effect = higher value; strain carries analog-sensitive mutant Cbk1 kinase
[7] = RAM signaling pathway blockade in yeast – S. cerevisiae, Pdr1DBD-CYC8 efflux-inhibited sensitized strain, primary screen (AID 1298;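 active = RAM network inhibition above 8.4% in each of two replicates, 3 SD over the compound average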;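 also: 0% = DMSO untreated cells without growth and 100% = 10 µM 1-NA-PP1 full growth; higher means more yeast growth rescued from 5-FOA killing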); conditions: S. cerevisiae cbk1-as DSE1-URA3 strain, 5-FOA growth OD615, 2 d; at 50 µM; stronger effect = higher value

CCN(CC)c1ccc(NC(=O)CSc2nc(C)cc(=O)[nH]2)cc1
inactive: growth inhibition [1] -5.01% | growth inhibition [2] 1.71% | viability increase [3] -0.69% | viability [4] 95.7% | viability [5] 95.4% | inhibition [6] 0.125% | RAM network inhibition [7] 5.74%

O=C(Nc1nnc(-c2ccc3c(c2)CCCC3)o1)C1COc2ccccc2O1 (configuration not stated)
inactive: growth inhibition [1] 5.39% | growth inhibition [2] 23% | viability increase [3] -2.7% | viability [4] 44.3% | viability [5] 51.1% | inhibition [6] 0.315% | RAM network inhibition [7] -1.78%

CCOC(=O)C1CCCN(C(=O)c2ccco2)C1 (configuration not stated)
inactive: growth inhibition [1] -11.6% | growth inhibition [2] -12.6% | viability increase [3] -3.01% | viability [4] 93.7% | viability [5] 102% | inhibition [6] 2.3% | RAM network inhibition [7] 0.62%

Cc1c(C(=O)NCCCN2CCOCC2)sc2nc(-c3ccccc3)cn12
inactive: growth inhibition [1] -10.7% | growth inhibition [2] -11.8% | viability increase [3] -1.59% | viability [4] 92.2% | viability [5] 96% | inhibition [6] 3.44% | RAM network inhibition [7] -0.37%

COc1ccc(C2CC(c3ccc(Cl)c(Cl)c3)Nc3nc(N)nn32)cc1 (configuration not stated)
inactive: growth inhibition [1] -6.79% | growth inhibition [2] 12.7% | viability increase [3] -2.3% | viability [4] 75.4% | viability [5] 76.4% | inhibition [6] 2.52% | RAM network inhibition [7] 5.52%

Cc1cc2ccccc2n1CCNC(=O)c1cccs1
inactive: growth inhibition [1] 0.02% | growth inhibition [2] 7.93% | viability increase [3] -2.29% | viability [4] 92.6% | viability [5] 91.4% | inhibition [6] 1.69% | RAM network inhibition [7] 3.36%

Nc1cc(=O)[nH]c(SCc2nc3ccccc3n2Cc2ccccc2)n1
inactive: growth inhibition [1] -2.77% | growth inhibition [2] 17% | viability increase [3] -0.14% | viability [4] 90.4% | viability [5] 89% | inhibition [6] 0.71% | RAM network inhibition [7] 6.17%

O=C(CSc1nc2cc(Cl)ccc2s1)c1ccco1
inactive: growth inhibition [1] -10.9% | growth inhibition [2] 11.2% | viability increase [3] -4.44% | viability [4] 95% | viability [5] 93.8% | inhibition [6] -0.07% | RAM network inhibition [7] -1.19%

CCSC1=C(C#N)C(c2ccc(C)s2)CC(=O)N1 (configuration not stated)
inactive: growth inhibition [1] -16.1% | growth inhibition [2] -6.45% | viability increase [3] -0.29% | viability [4] 95.8% | viability [5] 94.1% | inhibition [6] 0.425% | RAM network inhibition [7] 0.57%

CC(C)OCCCNC(=O)c1cc2c(=O)n(C)c3ccccc3c2n1C
inactive: growth inhibition [1] 0.55% | growth inhibition [2] -0.705% | viability increase [3] -2.09% | viability [4] 103% | viability [5] 97% | inhibition [6] 0.185% | RAM network inhibition [7] 3.23%

O=C(NCc1ccc(F)cc1)c1cc2n(n1)C(C(F)(F)F)CC(C1CC1)N2 (configuration not stated)
inactive: growth inhibition [1] -4.54% | growth inhibition [2] -7.74% | viability increase [3] -0.43% | viability [4] 106% | viability [5] 96% | inhibition [6] 4.14% | RAM network inhibition [7] 4.9%

COc1ccc(N2CCN(S(=O)(=O)c3cccc4cccnc34)CC2)cc1
inactive: growth inhibition [1] -3.57% | growth inhibition [2] 8.34% | viability increase [3] -2.89% | viability [4] 84.9% | viability [5] 83.6% | inhibition [6] 0.47% | RAM network inhibition [7] 3.66%

COCCNC(=O)C1CCN(S(=O)(=O)c2ccccc2)CC1
inactive: growth inhibition [1] -2.1% | growth inhibition [2] -7.54% | viability increase [3] -1.38% | viability [4] 101% | viability [5] 93.7% | inhibition [6] -0.045% | RAM network inhibition [7] 2.93%

COc1ccc(OCC(=O)N(C)Cc2ccccc2)cc1
inactive: growth inhibition [1] -3.42% | growth inhibition [2] 1.48% | viability increase [3] -2.43% | viability [4] 96% | viability [5] 91.7% | inhibition [6] 0.72% | RAM network inhibition [7] 0.61%

CCn1c(CNC(=O)c2ccc(OC)cc2)nnc1SC
inactive: growth inhibition [1] -3.98% | growth inhibition [2] 3.58% | viability increase [3] -1.74% | viability [4] 90.6% | viability [5] 91.9% | inhibition [6] 1.44% | RAM network inhibition [7] 4.37%

Cc1nc(C)c(C(=O)Nc2cccc(C)c2C)o1
inactive: growth inhibition [1] -5.6% | growth inhibition [2] -15.8% | viability increase [3] -3.05% | viability [4] 109% | viability [5] 90.1% | inhibition [6] 3.58% | RAM network inhibition [7] 1.53%

CC(=O)c1ccc(OCC(O)Cn2nnc3ccccc32)cc1 (configuration not stated)
inactive: growth inhibition [1] -15.7% | growth inhibition [2] -1.76% | viability increase [3] 0.2% | viability [4] 87.6% | viability [5] 97.9% | inhibition [6] 0.455% | RAM network inhibition [7] 7.79%

CCOc1ccc(OCC)c(NC(=O)C2CCCN2S(=O)(=O)c2cccc3cccnc23)c1 (configuration not stated)
inactive: growth inhibition [1] -0.54% | growth inhibition [2] 8.82% | viability increase [3] -3.84% | viability [4] 69.8% | viability [5] 65.7% | inhibition [6] -0.48% | RAM network inhibition [7] 5.36%

c1ccc2c(c1)CCN(CCCNc1nc3ccccc3n3cnnc13)C2
inactive: growth inhibition [1] -9.84% | growth inhibition [2] -12.9% | viability increase [3] -4.17% | viability [4] 91.3% | viability [5] 97.1% | inhibition [6] 1.18% | RAM network inhibition [7] -1.09%

CC(C)NC(=O)C1CCCN(c2nnc(-n3cccc3)s2)C1 (configuration not stated)
inactive: growth inhibition [1] -0.35% | growth inhibition [2] 14.8% | viability increase [3] -3.11% | viability [4] 108% | viability [5] 97.6% | inhibition [6] -0.455% | RAM network inhibition [7] 0.02%

Clc1ccc(-c2nnc(N3CCCC3)nn2)cc1
inactive: growth inhibition [1] -7.18% | growth inhibition [2] 4.79% | viability increase [3] -2.71% | viability [4] 86.6% | viability [5] 92.2% | inhibition [6] 0.995% | RAM network inhibition [7] 0.52%

CCOC(=O)c1sc(N)nc1-c1ccccc1
inactive: growth inhibition [1] -5.04% | growth inhibition [2] 1.07% | viability increase [3] -2.29% | viability [4] 101% | viability [5] 94.5% | inhibition [6] 2.48% | RAM network inhibition [7] -2.06%

CCCOC(=O)C1C2C=CC3(CN(c4ccc(Cl)c(F)c4)C(=O)C13)O2 (configuration not stated)
inactive: growth inhibition [1] 4.25% | growth inhibition [2] 0.67% | viability increase [3] -2.67% | viability [4] 93.4% | viability [5] 86.5% | inhibition [6] -0.06% | RAM network inhibition [7] 1.54%

O=C(CCS(=O)(=O)c1cccc2nonc12)N1CCOCC1
inactive: growth inhibition [1] -6.54% | growth inhibition [2] -14.3% | viability increase [3] -2.16% | viability [4] 88% | viability [5] 100% | inhibition [6] 2.56% | RAM network inhibition [7] 2.65%

CCn1c2c(c3cc(Cl)ccc31)CCCC2=O
inactive: growth inhibition [1] -8.81% | growth inhibition [2] -10.1% | viability increase [3] -0.32% | viability [4] 96% | viability [5] 97.8% | inhibition [6] 0.915% | RAM network inhibition [7] 4.07%

Cc1ccc(NC(=O)CSc2nnc(Cc3cccn3C)n2-c2ccc(F)cc2)c(C)c1
inactive: growth inhibition [1] 4.68% | growth inhibition [2] 8.61% | viability increase [3] -3.99% | viability [4] 93.2% | viability [5] 81.2% | inhibition [6] 2.25% | RAM network inhibition [7] 2.03%

O=C(c1ccc(S(=O)(=O)N2CCCC2)cc1)N1CCCc2ccccc21
inactive: growth inhibition [1] -17.6% | growth inhibition [2] -13.7% | viability increase [3] -4.87% | viability [4] 95.1% | viability [5] 92.4% | inhibition [6] 0.11% | RAM network inhibition [7] 1.2%

O=C(O)CSCCc1ccccn1
inactive: growth inhibition [1] 4.38% | growth inhibition [2] 11.1% | viability increase [3] -0.02% | viability [4] 98.3% | viability [5] 99.6% | inhibition [6] 1.27% | RAM network inhibition [7] 4.45%

COc1ccccc1N(CC(N)=O)S(=O)(=O)c1ccc(C)cc1
inactive: growth inhibition [1] 0.675% | growth inhibition [2] -2.73% | viability increase [3] -1.48% | viability [4] 98.2% | viability [5] 98% | inhibition [6] 0.21% | RAM network inhibition [7] 3.22%

Cc1onc(-c2ccccc2Cl)c1C(=O)N(C)C1CCCCC1
inactive: growth inhibition [1] -18.5% | growth inhibition [2] -9.2% | viability increase [3] -2.42% | viability [4] 46.5% | viability [5] 63.2% | inhibition [6] -0.15% | RAM network inhibition [7] 2.15%

Cn1c(=O)oc2cc(S(=O)(=O)N3CCCC(C(=O)NCCN4CCOCC4)C3)ccc21 (configuration not stated)
inactive: growth inhibition [1] -1% | growth inhibition [2] 10.4% | viability increase [3] -0.15% | viability [4] 103% | viability [5] 108% | inhibition [6] 0.68% | RAM network inhibition [7] 4.15%

Cc1ccc(C)c(C(=O)COC(=O)c2ccc(Br)o2)c1
inactive: growth inhibition [1] -12.9% | growth inhibition [2] -17.1% | viability increase [3] -0.26% | viability [4] 94.2% | viability [5] 86.2% | inhibition [6] 0.38% | RAM network inhibition [7] 1.4%

Cc1cccc(OCC(=O)Nc2ccc3c(c2)OCO3)c1C
inactive: growth inhibition [1] -5.98% | growth inhibition [2] -2.99% | viability increase [3] -0.26% | viability [4] 103% | viability [5] 103% | inhibition [6] 1.77% | RAM network inhibition [7] 7.79%

CCc1ccc(N2CCN(C(=O)c3ccc(OC)c(OC)c3)CC2)cc1
inactive: growth inhibition [1] -15.2% | growth inhibition [2] -8.32% | viability increase [3] 2.36% | viability [4] 57.3% | viability [5] 79% | inhibition [6] 0.975% | RAM network inhibition [7] 2.51%

OCCN1CCN(c2ncnc3ccc(Br)cc23)CC1
inactive: growth inhibition [1] -15.5% | growth inhibition [2] 4.06% | viability increase [3] -4.77% | viability [4] 99.1% | viability [5] 96.7% | inhibition [6] -0.12% | RAM network inhibition [7] -1.2%

Cc1ccc(C(=O)NCCCCNC(=O)c2ccc(C)o2)o1
inactive: growth inhibition [1] -5.8% | growth inhibition [2] -4.64% | viability increase [3] -1.97% | viability [4] 106% | viability [5] 96.3% | inhibition [6] 3.56% | RAM network inhibition [7] 4.03%
